From PubChem
LMP1 NFkB inh: reduces LMP1-driven NF-kappaB luciferase signal | LMP1-induced NF-kappaB luciferase reporter cells, luminescence | inhibition, % at 12.5 µM | actives 0.69% (n = 350,000) | AID 504558; in the data active = inhibition above about 41%; inconclusive = no clear call, values can overlap the other calls;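 also: 0% = neutral control wells and 100% = reference inhibitor control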
Shn3 3UTR inh: Schnurri-3 reporter inhibition in Clone20 osteoblasts; Clone20 osteoblast Shn3 3'UTR firefly luciferase, 24 h; inhibition, % at 12.5 µM; actives 0.52% (n = 360,000); AID 588674;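 active = mean inhibition of at least 75% with every replicate also reaching 75%; inconclusive = mean inhibition at least 75% but some replicate below; inactive = mean inhibition below 75%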;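 also: 0% = median of neutral control wells and 100% = pilot-screen positive control compound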
PAX8 reporter: PAX8 transcriptional activity inhibition. actives 1.2% (n = 360,000). RMG-I TPO-luciferase reporter, SteadyGlo, 24 h. inhibition, % at 12.6 µM. AID 652154;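 active = mean replicate inhibition at least 60% with every replicate also reaching 60%; inconclusive = only one of the two criteria is met; inactive = mean below 60% and not all replicates reaching 60%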;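 also: luciferase light reporting Pax8 driven TPO promoter activity; plate controls were median of neutral control wells for no effect and mitoxantrone controls for full effect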
aSyn UTR inh: 5' untranslated region of α-synuclein, MLPCN primary screen | alpha-synuclein 5'UTR reporter, inhibitor activity | inhibition, % (tested at 7.5 µM) | actives 0.82% (n = 300,000); in the data active = inhibition above about 60%; inconclusive = no clear call, values can overlap the other calls;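 also: H4 neuroglioblastoma cells stably carrying SNCA 5'UTR luciferase fusion; 0% = DMSO wells and 100% = positive control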
EWS-Fli inh: blocks EWS/Fli oncoprotein-driven transcription. A673 NR0B1-luciferase reporter, viability-normalised. inhibition, % at 12.6 µM. actives 0.67% (n = 350,000). AID 651661;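 active = mean inhibition of at least 50% after viability correction, with every replicate also passing that limit; inconclusive = mean reaches 50% but only one of two replicates passes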;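 also: firefly luciferase signal divided by Alamar Blue viability fluorescence both relative to DMSO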
FN deposit inh: fibronectin deposition inhibition. AH1F fibroblasts, Alexa488-fibronectin deposition fluorescence, overnight. inhibition, % at 12.6 µM. actives 0.086% (n = 350,000). AID 743247;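 active = mean inhibition across replicates of 30% or more, regardless of how many single replicates reach that level; inconclusive = mean under 30% yet at least half of replicates reach 30%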;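 also: positive control wells lacked labelled fibronectin entirely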
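Assay system: AH1F fibroblasts / Quantity: 10000 cells per well / Medium: DMEM plus 2% serum, read in PBS / Reagent: labelled fibronectin 24 nM / Dosing: single dose, pinned / Times: 1 h cell attachment, overnight exposure to compound and label / Signal: fluorescence, ex 485 nm, em 525 nm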
* = called active by the depositor; ? = inconclusive; nt = no result shown. In the library only some 2.1% were active in any assay of this set; here they are far more common.

SMILES	LMP1 NFkB inh	Shn3 3UTR inh	PAX8 reporter	aSyn UTR inh	EWS-Fli inh	FN deposit inh
CCCOc1ccc(C(CC(=O)O)NC(=O)c2sc3ccccc3c2Cl)cc1 (stereo unspecified)	-6	-10	-4	7	7	-7
C[C@@H]1CCCCO[C@H](CN(C)C(=O)CCC(F)(F)F)[C@H](C)CN([C@H](C)CO)C(=O)c2cc(NS(=O)(=O)c3ccccc3)ccc2O1	nt	nt	-1	nt	-7	nt
CN(C)c1ccc(-c2ccnc3c2CC(C)(C(=O)NCC2CC2)O3)cc1 (stereo unspecified)	nt	0	10	nt	16	35*
C[C@@H]1CCCCO[C@@H](CN(C)Cc2ccc3c(c2)OCO3)[C@@H](C)CN([C@H](C)CO)C(=O)c2cc(NS(=O)(=O)c3ccc(F)cc3)ccc2O1	nt	nt	-31	nt	5	-16
Cc1ccc(-c2[nH]c3ccccc3c2SCCNC(=O)c2ccc(S(=O)(=O)N3CCOCC3)cc2)cc1	5	57	62*	10	33	9
COc1ccc(C(=O)Nc2ccc3ccccc3n2)c(OC)c1OC	15	-12	12	44	55*	7
CCOC(=O)c1[nH]c2c(c1C)C(=O)CC(c1ccco1)C2 (stereo unspecified)	2	11	83*	73*	32	16
C[C@@H]1CCCCO[C@@H](CN(C)Cc2ccccc2)[C@H](C)CN([C@H](C)CO)C(=O)c2cc(NC(=O)NC3CCCCC3)ccc2O1	nt	nt	6	nt	1	nt
N#C/C(=C\c1ccc(N2CCOCC2)o1)c1ccccc1	-27	92*	nt	-223	-11	nt
O=C(Cn1cc(C(F)(F)F)cc(Cl)c1=O)NCCc1ccccc1	-10	96*	9	-33	nt	-4
CCC(C)(C)c1ccc(OCCCC[n+]2ccc(C)cc2)c(C(C)(C)CC)c1	nt	nt	85*	25	nt	1
Cc1ccc(S(=O)(=O)Nc2ccc3c(c2)C(=O)N([C@H](C)CO)C[C@@H](C)[C@H](CN(C)C(=O)C2CCCCC2)OCCCC[C@H](C)O3)cc1	nt	nt	75*	nt	13	4
ClC(Cl)(Cl)c1nc2ccccc2n2nncc12	-1	8	86*	29	48	1
Cc1ccc(N/C(N)=N/c2nc(CSc3nnc(C)s3)cc(=O)[nH]2)c(C)c1	15	12	32	83*	69*	nt
O=C(CN1CCOCC1)N1CCCCN2[C@H](CO)[C@H](c3ccc(C#Cc4ccccc4)cc3)[C@@H]2C1	nt	nt	-4	nt	-33	nt
O=C(N/N=C/c1cc(O)ccc1Br)c1cccnc1	19	71	72*	33	10	15
CCCCNS(=O)(=O)c1ccc(S(=O)(=O)NCc2ccncc2)cc1	5	86*	nt	-5	6	nt
CCCC(=O)Nc1ccc2c(c1)C(=O)N(C)[C@@H]1CC[C@@H](CC(=O)NCC3CCCCC3)O[C@H]1CO2	nt	nt	1	nt	-1	-19
NC(=O)c1cc([N+](=O)[O-])ccc1NCc1ccc(N)cc1	49*	76	35	nt	74*	5
COc1ccc(-c2cn(CC[C@H]3CC[C@H](NC(=O)Cc4ccccn4)[C@H](CO)O3)nn2)cc1	nt	nt	55	nt	-8	nt
O=C(CCl)N(c1ccccc1)C1CCCCC1	-18	97*	103*	110*	35	-9
C[C@@H]1CCCCO[C@H](CN(C)C(=O)Nc2ccc(C(F)(F)F)cc2)[C@H](C)CN([C@H](C)CO)C(=O)c2cc(NS(=O)(=O)c3ccc(F)cc3)ccc2O1	nt	nt	50	nt	-17	8
C[C@@H]1CN([C@@H](C)CO)C(=O)c2cccc(NC(=O)c3ccc(-c4nccs4)cc3)c2O[C@@H]1CN(C)S(=O)(=O)c1cn(C)cn1	nt	nt	nt	nt	-8	3
CCOc1ccc(NC(=O)c2ccccn2)cc1	65*	48	65*	104*	78*	-4
CN(C)CCCN(C(=O)CCc1ccccc1)c1nc2ccc(Cl)cc2s1	-21	-26	22	109*	nt	2
SMILES	LMP1 NFkB inh	Shn3 3UTR inh	PAX8 reporter	aSyn UTR inh	EWS-Fli inh	FN deposit inh
CN1CCN(c2nc3c(c(=O)[nH]c(=O)n3C)n2Cc2cccc(Br)c2)CC1	-2	-1	-7	-6	-1	4
COc1ccc(Cl)cc1NC(=O)CN(C)CC(=O)Nc1ccccc1N1CCOCC1	5	3	42	112*	62*	-13
CCN(CC)c1ccc(/C=N/Nc2nc3ccccc3[nH]2)c(O)c1	55*	77	nt	84*	nt	nt
CCn1c(/C=C/c2ccccc2C)nc2ccccc2c1=O	-15	-11	-46	-42	-19	-4
O=C(NCC[C@H]1CC[C@H](NC(=O)C2CCOCC2)[C@H](CO)O1)Nc1ccc(Cl)cc1	nt	nt	-19	nt	-6	nt
CCn1c2c(c(=N)c3c1CCC3)CCCC2	nt	-38	14	-7	16	-17
C=CCOc1ccc2c(CC)cc(=O)oc2c1C	4	3	-4	15	9	-3
O=C([C@@H]1[C@@H](CO)[C@@H]2Cn3c(cccc3=O)[C@H]1N2)N1CCc2ccccc2C1	nt	nt	nt	nt	1	-3
O=C(Nc1ccc2c(c1)[C@H]1C[C@H](CC(=O)N3CCOCC3)O[C@@H](CO)[C@H]1O2)NC1CCCC1	nt	nt	-1	nt	-1	-2
CCC(=O)NC(c1cc(Cl)c2cccnc2c1O)C1CC1 (stereo unspecified)	40*	78	66*	nt	27	9
CC(=O)c1cccc(NC(=O)Nc2ccc(C(=O)N3CCOCC3)cc2)c1	49*	1	nt	6	nt	-7
CC(=O)N(C)C[C@H]1Oc2cc(C#CCC(C)C)ccc2S(=O)(=O)N([C@@H](C)CO)C[C@@H]1C	nt	nt	nt	nt	12	12
C[C@H](CO)N1C[C@H](C)[C@@H](CN(C)Cc2ccncc2)Oc2ccc(NS(=O)(=O)c3ccccc3)cc2CC1=O	nt	nt	23	nt	3	1
COc1cc(/C=C/C(=O)OCC(=O)NCc2ccco2)ccc1OC(F)F	2	7	3	5	-1	4
CCOc1ccc(NC(=O)Nc2ccc3nsnc3c2)cc1	2	-5	-91	-56	-60	-3
O=C(NC1CC1)c1cc(-c2ccc(Br)cc2)nc2ccccc12	42*	4	-2	nt	-14	-1
CC(C)C[C@@H](CN1CCCC1CN1C(=S)NC[C@@H]1Cc1ccc(O)cc1)N1C[C@H](Cc2ccc(O)cc2)N(CC2CCCCCC2)C1=S (stereo partly specified)	4	83	82*	nt	22	nt
CC1Sc2ccc(S(=O)(=O)N3CCC(C(=O)NCc4ccc(Cl)cc4)CC3)cc2NC1=O (stereo unspecified)	2	51	38	22	18	-5
C[C@@H]1CN([C@@H](C)CO)C(=O)Cc2cc(NC(=O)Nc3ccc(C(F)(F)F)cc3)ccc2O[C@H]1CN(C)Cc1ccc2c(c1)OCO2	nt	nt	80*	nt	14	-11
O=C(OCCOc1ccc(Cl)cc1)c1cc(S(=O)(=O)N2CCCCC2)ccc1N1CCOCC1	4	90*	43	nt	16	-9
CCC(=O)NC(=S)Nc1ccccc1C(F)(F)F	73*	-14	nt	8	nt	nt
